In ChEMBL document CHEMBL3124905, “Isothiocoumarin-3-carboxylic acid derivatives: synthesis, anticancer and antitrypanosomal activity evaluation” (Eur J Med Chem, 2014):

Assays:
[1] = Growth inhibition of human SF539 cells after 48 hrs by SRB assay; format: functional; details: SF-539, 48 h
Method in brief: (§1)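 NCI five-dose assay against the ~60-cell-line panel (nine cancer types). Tenfold dilutions from 10−4 to 10−8 M were used with continuous 48-h exposure and SRB absorbance readout. Percent growth was computed from time-zero, control and treated absorbances. GI50 is the concentration giving 50% lower net protein increase than controls. Values not reached are reported as beyond the tested range.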

[2] = test system: Trypanosoma brucei brucei; experiment: Antitrypanosomal activity against bloodstream form of Trypanosoma brucei brucei strain 90-13 assessed as inhibition of parasite growth at 1 ug/ml after 72 hrs by resazurin reduction test; format: functional; details: strain 90-13, 72 h
Method in brief: (§2)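 Trypanosoma brucei brucei 90-13 bloodstream forms, grown in HMI9 with 10% FCS at 37 °C under 5% CO2. Log-phase parasites were seeded at 10^5 cells/mL with or without inhibitor, with stocks prepared in DMSO. After 72 h, resazurin was added and fluorescence was read at 530/590 nm after a further 4 h. Percent growth inhibition was calculated versus drug-free parasites, with DMSO as control.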

OVCAR-3 [3] = experiment: Growth inhibition of human OVCAR3 cells after 48 hrs by SRB assay; format: functional; details: OVCAR-3, 48 h; method in brief: as §1
Malme-3M = experiment: Growth inhibition of human MALME-3M cells after 48 hrs by SRB assay; format: functional; method in brief: as §1
[4] = test system: Trypanosoma brucei brucei; experiment: Antitrypanosomal activity against bloodstream form of Trypanosoma brucei brucei strain 90-13 assessed as inhibition of parasite growth at 10 ug/ml after 72 hrs by resazurin reduction test; format: functional; details: strain 90-13, 72 h; method in brief: as §2
TK-10 = experiment: Growth inhibition of human TK10 cells after 48 hrs by SRB assay; format: functional; details: TK-10, 48 h
Method in brief: (§3)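 NCI ~60-cell-line five-dose screen. Cells were preincubated 24-48 h, then given compound at 10-fold dilutions from 10^-4 to 10^-8 M with 48 h continuous exposure. SRB protein stain was read by absorbance at time zero, in untreated control and with drug. GI50 was derived from [(Ti-Tz)/(C-Tz)]x100=50, TGI from Ti=Tz, and LC50 from [(Ti-Tz)/Tz]x100=-50.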

[5] = Acute toxicity in ip dosed white mouse; format: organism-based; details: in vivo
Method in brief: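 White male mice, 23-25 g, dosed intraperitoneally with compound dissolved in 0.9% NaCl saline plus 1-2 drops Polysorbate 80 (Tween-80). Solutions prepared immediately before use. Doses ranged 100-1000 mg/kg, testing 4 or 5 doses with 6 animals per dose. LD50 derived by the Litchfield-Wilcoxon method.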

SR = experiment: Growth inhibition of human SR cells after 48 hrs by SRB assay; format: functional; method in brief: as §3
[6] = Growth inhibition of human OVCAR4 cells after 48 hrs by SRB assay; format: functional; details: OVCAR-4, 48 h; method in brief: as §1
SNB-75 [7] = experiment: Growth inhibition of human SNB75 cells after 48 hrs by SRB assay; format: functional; details: SNB-75, 48 h; method in brief: as §1
NCI-H322M = experiment: Growth inhibition of human NCI-H322M cells after 48 hrs by SRB assay; format: functional; method in brief: as §1
CAKI-1 [8] = experiment: Growth inhibition of human CAKI-1 cells after 48 hrs by SRB assay; format: functional; details: CAKI-1, 48 h; method in brief: as §1
[9] = Growth inhibition of human Hs 578T cells after 48 hrs by SRB assay; format: functional; method in brief: as §1
ACHN = experiment: Growth inhibition of human ACHN cells after 48 hrs by SRB assay; format: functional; method in brief: as §1
[10] = Growth inhibition of human SF539 cells at 10 uM after 48 hrs by SRB assay; values are per cent of control; details: SF-539, 48 h
[11] = Growth inhibition of human UO31 cells at 10 uM after 48 hrs by SRB assay; values are per cent of control; details: UO-31, 48 h
U-251 = experiment: Growth inhibition of human U251 cells after 48 hrs by SRB assay; format: functional; details: U-251, 48 h; method in brief: as §3
A549 = experiment: Growth inhibition of human A549/ATCC cells at 10 uM after 48 hrs by SRB assay; values are per cent of control; details: A549, 48 h
CAKI-1 [12] = experiment: Growth inhibition of human CAKI-1 cells at 10 uM after 48 hrs by SRB assay; values are per cent of control; details: CAKI-1, 48 h
SNB-75 [13] = experiment: Growth inhibition of human SNB75 cells at 10 uM after 48 hrs by SRB assay; values are per cent of control; details: SNB-75, 48 h
[14] = Growth inhibition of human HOP92 cells after 48 hrs by SRB assay; format: functional; details: HOP-92, 48 h; method in brief: as §1
[15] = Growth inhibition of human UO31 cells after 48 hrs by SRB assay; format: functional; details: UO-31, 48 h; method in brief: as §3
OVCAR-3 [16] = experiment: Growth inhibition of human OVCAR3 cells at 10 uM after 48 hrs by SRB assay; values are per cent of control; details: OVCAR-3, 48 h
[17] = Growth inhibition of human EKVX cells after 48 hrs by SRB assay; format: functional; method in brief: as §1
NCI/ADR-RES = experiment: Growth inhibition of human NCI/ADR-RES cells after 48 hrs by SRB assay; format: functional; method in brief: as §1
MCF7 = experiment: Anticancer activity against human MCF7 cells assessed as cell growth at 100 uM after 48 hrs by SRB assay; format: functional; details: MCF7, 48 h, read-out: Activity
Method in brief: (§4)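 NCI one-dose primary screen on a three-line panel (breast MCF7, lung NCI-H460, CNS SF-268). Cells were inoculated and preincubated 24–48 h, then exposed to a single concentration of 10−4 M for 48 h. The endpoint was sulforhodamine B protein staining, and results are expressed as percent growth relative to untreated control cells. Negative values denote cytotoxicity.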

[18] = Growth inhibition of human UACC257 cells after 48 hrs by SRB assay; format: functional; details: UACC-257, 48 h; method in brief: as §3
IGROV-1 = experiment: Growth inhibition of human IGROV1 cells after 48 hrs by SRB assay; format: functional; details: IGROV-1, 48 h; method in brief: as §1
BT-549 = experiment: Growth inhibition of human BT549 cells after 48 hrs by SRB assay; format: functional; details: BT-549, 48 h; method in brief: as §1
[19] = Growth inhibition of human RXF393 cells after 48 hrs by SRB assay; format: functional; details: RXF 393, 48 h; method in brief: as §1
NCI-H460 = experiment: Anticancer activity against human NCI-H460 cells assessed as cell growth at 100 uM after 48 hrs by SRB assay; format: functional; details: NCI-H460, 48 h, read-out: Activity; method in brief: as §4
SF-268 = experiment: Anticancer activity against human SF268 cells assessed as cell growth at 100 uM after 48 hrs by SRB assay; format: functional; details: SF-268, 48 h, read-out: Activity; method in brief: as §4
SK-MEL-5 = experiment: Growth inhibition of human SK-MEL-5 cells after 48 hrs by SRB assay; format: functional; details: SK-MEL-5, 48 h; method in brief: as §1
[20] = Growth inhibition of human […] cells at 10 uM after 48 hrs by SRB assay; format: functional; details: read-out: GI
Method in brief: (§5)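 NCI one-dose screen across roughly 60 human tumour cell lines. Cells were preincubated 24–48 h, then treated with a single 10−5 M concentration for 48 h. Growth was read with the SRB protein-binding dye and reported as percent growth versus untreated controls. Negative values indicate cell kill.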

CCRF-CEM = experiment: Growth inhibition of human CCRF-CEM cells at 10 uM after 48 hrs by SRB assay; format: functional; details: read-out: GI; method in brief: as §5

COc1ccc2cc(C(=O)Nc3nc(-c4ccccc4)cs3)sc(=O)c2c1OC
GI50 [1]: 1780 nM
TGI ([1]; read-out: pTGI (converted)): 3.63 µM
inhibition at 1 µg/mL [2]: 28.6%
GI50 (OVCAR-3 [3]): 1910 nM
TGI (OVCAR-3 [3]; read-out: pTGI (converted)): 3.72 µM
GI50 (Malme-3M): 1950 nM
TGI (Malme-3M; read-out: pTGI (converted)): 8.32 µM
inhibition at 10 µg/mL [4]: 11.3%
GI50 (TK-10): 2090 nM
TGI (TK-10; read-out: pTGI (converted)): 3.8 µM
LD50 [5]: 515 mg/kg
GI50 (SR): 2750 nM
TGI (SR; read-out: pTGI (converted)): > 100 µM
GI50 [6]: 1860 nM
GI50 (SNB-75 [7]): 1580 nM
TGI (SNB-75 [7]; read-out: pTGI (converted)): 3.55 µM
GI50 (NCI-H322M; read-out: GI50): 1280 nM
GI50 (NCI-H322M; read-out: pGI50 (converted)): 1290 nM
TGI (NCI-H322M; read-out: pTGI (converted)): 5.62 µM
GI50 (CAKI-1 [8]): 240 nM
TGI (CAKI-1 [8]; read-out: pTGI (converted)): 1780 nM
GI50 [9]: 2630 nM
TGI ([9]; read-out: pTGI (converted)): 4.37 µM
GI50 (ACHN): 2040 nM
TGI (ACHN; read-out: pTGI (converted)): > 100 µM
growth percent at 10 µM [10]: -48%
growth percent at 10 µM [11]: -65.5%
GI50 (U-251): 2000 nM
TGI (U-251; read-out: pTGI (converted)): 4.47 µM
growth percent at 10 µM (A549): -50.8%
growth percent at 10 µM (CAKI-1 [12]): -70.8%
growth percent at 10 µM (SNB-75 [13]): -43.8%
GI50 [14]: 1290 nM
TGI ([14]; read-out: pTGI (converted)): 3.16 µM
GI50 [15]: 1950 nM
TGI ([15]; read-out: pTGI (converted)): 3.09 µM
growth percent at 10 µM (OVCAR-3 [16]): -67%

CC(C)OC(=O)c1cc2ccccc2c(=O)s1
GI50 [17]: 19.1 µM
TGI ([17]; read-out: pTGI (converted)): 52.5 µM
GI50 (NCI/ADR-RES): 26.9 µM
TGI (NCI/ADR-RES; read-out: pTGI (converted)): 69.2 µM
growth at 100 µM (MCF7): 87%
GI50 [18]: 19.5 µM
TGI ([18]; read-out: pTGI (converted)): 66.1 µM
GI50 (IGROV-1): 20.9 µM
TGI (IGROV-1; read-out: pTGI): > 100 µM
GI50 (BT-549): 24.5 µM
TGI (BT-549; read-out: pTGI (converted)): 63.1 µM
GI50 [19]: 15.1 µM
TGI ([19]; read-out: pTGI (converted)): 67.6 µM
growth at 100 µM (NCI-H460): 13%
growth at 100 µM (SF-268): 69%
GI50 (SK-MEL-5): 24.5 µM
TGI (SK-MEL-5; read-out: pTGI (converted)): 49 µM

O=C(Nc1ccc(O)cc1)c1cc2ccccc2c(=O)s1
inhibition of growth at 10 µM [20]: -11%
inhibition of growth at 10 µM (CCRF-CEM): -28%
growth percent at 10 µM [11]: -62.1%
